Compound activity as filed in PubChem.
Sampled rows, rich in hits. Any-hit rate of the full collection: about 4.1%.
KCNK9 block – blocks the human KCNK9 two-pore domain potassium channel | Q9NPC2 | HEK293 KCNK9, FluxOR thallium flux fluorescence; hits give low values | B-score at 10 µM | actives 1.2% (n = 310,000) | AID 488922;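 active means ratio B-score over 3 SD below the library mean, with starting fluorescence within 5 SD of its mean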;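 further: negative B-score means less thallium flux so channel inhibition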
KCNK3 inh – human KCNK3 channel inhibition, primary screen; O14649; CHO-KCNK3 thallium flux, FluxOR fluorescence; hits give low values; B-score at 10 µM; actives 0.84% (n = 340,000);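 active means B-score under library mean minus 4 SD, starting fluorescence ratio at most library mean plus 5 SD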;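 further: more negative B-score means stronger inhibition of thallium flux through KCNK3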
Target sequence (O14649 whole entry, looked up): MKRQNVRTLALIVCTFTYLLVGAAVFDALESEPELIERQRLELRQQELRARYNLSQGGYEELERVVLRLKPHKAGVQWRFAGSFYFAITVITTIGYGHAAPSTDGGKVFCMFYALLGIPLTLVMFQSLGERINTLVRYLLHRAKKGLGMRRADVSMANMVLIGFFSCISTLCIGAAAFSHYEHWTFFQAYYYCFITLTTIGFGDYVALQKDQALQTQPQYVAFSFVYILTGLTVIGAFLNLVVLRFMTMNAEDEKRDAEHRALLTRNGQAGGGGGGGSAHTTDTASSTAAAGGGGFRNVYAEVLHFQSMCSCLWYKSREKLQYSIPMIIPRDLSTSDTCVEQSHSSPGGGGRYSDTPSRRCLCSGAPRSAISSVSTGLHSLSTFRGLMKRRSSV
KCC2 mod – modulates chloride dependent transport by human KCC2 | Q9H2X9 | KCC2 cells, thallium flux FluoZin-2 fluorescence | B-score of Tl+ flux slope (higher = more flux/activation; lower = inhibition) at 10 µM | actives 2.2% (n = 190,000) | AID 1456;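 active means thallium flux slope and its plate-corrected score both differing from the plate sample mean at a set confidence after two filtering rounds, in either direction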;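 further: slope of fluorescence scaled to starting intensity during 10 to 20 s after thallium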
KCNQ1 pot – human KCNQ1 channel potentiation or activation; P51787; CHO-K1 KCNQ1, thallium flux FluxOR fluorescence; hits give high values; B-score at 10 µM; actives 0.35% (n = 310,000);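 active means fluorescence ratio B-score, a plate-corrected score, at least three library SD, with initial intensity B-score within 5 SD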
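System: Stable KCNQ1 CHO-K1 line | Incubation: 90 min dye loading and 20 min compound exposure, both at room temperature | Measure: Ratio B score | Medium: Assay buffer for compound exposure, DMSO matched across wells | Compound dosing: Single-concentration screen | Probe or stimulus: K+/Tl+ depolarizing stimulus | Measured by: Kinetic FluxOR fluorescence, 10 s baseline plus 110 s post-stimulus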
hERG rescue – hERG (human) protection from proarrhythmic block | Q12809 | CHO-hERG, FluxOR thallium flux, dofetilide IC70 present | activation (rescue from dofetilide block), less the hit threshold, % at 10 µM | actives 0.51% (n = 310,000);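 active means activation above the mean of controls blocked by dofetilide plus 5 SD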;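 further: thallium influx through hERG after potassium depolarization seen as dye fluorescence rise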
KCNQ1 inh – blocks the human KCNQ1 potassium channel | P51787 | CHO-K1 KCNQ1, FluxOR thallium flux fluorescence; hits give high values | B-score at 10 µM | actives 1.3% (n = 310,000) | AID 2642;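 active means compounds whose thallium flux B-score, printed positive for inhibition, exceeds three library SD while starting fluorescence stays within three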;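 further: channel opened by potassium depolarization with thallium stimulus after 20 min compound exposure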
KCC2 secondary – KCC2 (human) modulation, secondary assay. shares compounds with KCC2 mod. HEK293-KCC2, thallium flux, FluoZin2 fluorescence; hits give high values. normalised thallium flux (F/F0 slope) at 10 µM. actives 15% (n = 3,700). AID 1713;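 active means thallium flux slope above the same plate's solvent-only control mean plus 3 SD; inconclusive means the two replicate wells disagree; inactive means no significant difference from solvent-only control wells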
KCC2 bumet counter – thallium flux despite bumetanide block in KCC2 cells, secondary assay 3 | shares compounds with KCC2 mod | HEK293-KCC2 + bumetanide/ouabain, thallium flux FluoZin2; hits give high values | normalized thallium flux at 10 µM | actives 49% (n = 3,700) | AID 1714;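 active means thallium entry rate above the same plate's blocked-transporter control wells by more than 3 SD; inconclusive means the two repeat wells disagree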;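 further: raw slope of fluorescence over initial fluorescence between 10 and 20 s after thallium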
KCC2 sec2 – KCC2 (human) modulation, second secondary assay. shares compounds with KCC2 mod. HEK293-KCC2, thallium flux FluoZin2 fluorescence; actives lie on both sides; F/F0 rise rate, 10–20 s post-thallium. normalized thallium flux at 10 µM. actives 23% (n = 3,700). AID 1715;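 active means thallium flux slope more than 3 SD above or below the plate's solvent-only control mean, mostly below; inconclusive means the two repeat wells disagreed; inactive means no significant shift from solvent-only controls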;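 further: raw slope with 0.1% DMSO as baseline and bumetanide as block control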
HEK counter1 – parental HEK flux effect, counter-screen. shares compounds with KCC2 mod. HEK293 parental cells, thallium flux FluoZin2, ouabain; baseline-ratio fluorescence slope, 10–20 s after thallium. thallium flux rate (normalised fluorescence) at 10 µM. actives 46% (n = 3,700);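 active means thallium flux rate significantly above the same plate's solvent-only control wells, beyond their mean plus 3 SD; inconclusive means the two replicate wells gave conflicting results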
KCC2 retest ouab – KCC2 (human) modulation, ouabain retest. shares compounds with KCC2 mod. HEK293-KCC2, thallium flux FluoZin2 fluorescence; bidirectional: low = inhibitor, high = activator. raw Tl+ flux slope (below DMSO = inhibition, above = activation) at 10 µM. actives 48% (n = 3,700);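 active means thallium flux slope beyond 3 SD from same-plate DMSO control mean in most replicates, usually higher, sometimes lower; inconclusive means repeat tests gave conflicting results; inactive means no significant difference from controls in most replicates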;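 further: slope of initial-normalized fluorescence between seconds 10 and 20 after thallium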
HEK293 Tl flux2 – acts in parental HEK cells, second KCC2 counter-screen; shares compounds with KCC2 mod; HEK293 parental, thallium flux FluoZin-2 fluorescence slope; thallium flux slope at 10 µM; actives 33% (n = 3,700);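 active means thallium flux slope above the same plate's solvent-control mean plus 3 SD in both duplicate wells; inconclusive means duplicate wells that disagreed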;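 further: run without ouabain in cells lacking the KCC2 cotransporter; slope of fluorescence scaled to its starting value between 10 and 20 s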
The depositor's hits bear a star.

Screening CCC(=O)Nc1ccc(/C(C)=N\NC(=O)c2ccc(C)s2)cc1 returned KCNK9 block inactive, KCNK3 inh inactive, KCC2 mod -0.646, KCNQ1 pot inactive, hERG rescue -1.1 and KCNQ1 inh inactive.
For CC1CN(S(=O)(=O)c2ccc(NC(=O)CCN3C(=O)c4ccccc4C3=O)cc2)CC(C)O1 (stereo not drawn) the results were KCNK9 block inactive, KCNK3 inh inactive, KCC2 mod -3.86*, KCNQ1 pot inactive, hERG rescue -9.9, KCNQ1 inh inactive, KCC2 secondary 0.0156, KCC2 bumet counter 0.00447, KCC2 sec2 0.0294, HEK counter1 0.0074, KCC2 retest ouab 0.0165 and HEK293 Tl flux2 0.0107.
Screening CC(C)(C)c1ccc(C(=O)NCC(=O)OCC(=O)N2CCCC2)cc1 returned KCNK3 inh inactive.
CCn1cc(/C=C(\NC(=O)c2ccc(OC)c(OC)c2)C(=O)N2CCN(C)CC2)c2ccccc21 was read as KCNK9 block inactive, KCNK3 inh inactive, KCNQ1 pot inactive, hERG rescue -5.8 and KCNQ1 inh inactive.
`CCCCC1CCC(C(=O)OC(C)C(=O)Nc2ccc(NC(C)=O)cc2)CC1` (stereo not drawn) gave KCNK9 block inactive, KCNK3 inh inactive, KCNQ1 pot inactive, hERG rescue -7.9 and KCNQ1 inh inactive.
COc1ccc(CCN(C)Cc2cccc3ccccc23)cc1OC was read as KCNK9 block inactive, KCNK3 inh inactive, KCNQ1 pot inactive, hERG rescue -11.3 and KCNQ1 inh inactive.
O=C(NC(=S)Nc1nc(-c2cccc([N+](=O)[O-])c2)cs1)c1cc(Cl)ccc1Cl was read as KCNK9 block inactive, KCNK3 inh inactive, KCC2 mod 6.07*, KCNQ1 pot inactive, hERG rescue 2.3, KCNQ1 inh inactive, KCC2 secondary 0.00966, KCC2 bumet counter 0.0106*, KCC2 sec2 0.0316, HEK counter1 0.00881*, KCC2 retest ouab 0.027* and HEK293 Tl flux2 0.0104*.
`CS(=O)(=O)N(CC(=O)N1CCN(c2ccccc2)CC1)c1cccc(Br)c1` gave KCNK9 block inactive, KCNK3 inh inactive, KCNQ1 pot inactive, hERG rescue -12.5, KCNQ1 inh inactive, KCC2 secondary 0.0063, KCC2 bumet counter 0.005, KCC2 sec2 0.0232*, HEK counter1 0.00759, KCC2 retest ouab 0.0148* and HEK293 Tl flux2 0.0102.
For O=[N+]([O-])c1ccc(COc2ccc(CNc3ccccc3)cc2)cc1 the results were KCNK9 block inactive, KCNK3 inh inactive, KCC2 mod 0.918, KCNQ1 pot inactive, hERG rescue -6.3 and KCNQ1 inh inactive.
For O=C(c1cccc(C(F)(F)F)c1)C1CCCN(Cc2cccc(OCCO)c2)C1 (stereo not drawn) the results were KCNK9 block inactive, KCNK3 inh inactive, KCNQ1 pot inactive, hERG rescue -3.8 and KCNQ1 inh inactive.
Screening COC(=O)c1c(NC(=O)Cc2ccccc2)sc(C)c1C returned KCNK9 block inactive, KCNK3 inh inactive, KCC2 mod -0.489, KCNQ1 pot inactive, hERG rescue -4.8 and KCNQ1 inh inactive.
CC(OC(=O)c1ccccc1NCc1ccco1)C(=O)Nc1ncc(Cl)cc1Cl (stereo not drawn) was read as KCNK9 block inactive, KCNK3 inh inactive, KCC2 mod -3.02*, KCNQ1 pot inactive, hERG rescue -7.9, KCNQ1 inh inactive, KCC2 secondary 0.00885, KCC2 bumet counter 0.00578, KCC2 sec2 0.0295, HEK counter1 0.00641, KCC2 retest ouab inconclusive and HEK293 Tl flux2 inconclusive.
O=C(NCCc1ccccc1)c1noc2c1CCCCC2 was read as KCNK9 block inactive, KCNK3 inh inactive, KCNQ1 pot inactive, hERG rescue -18.1, KCNQ1 inh inactive, KCC2 secondary 0.00778, KCC2 bumet counter 0.00666, KCC2 sec2 inconclusive, HEK counter1 0.00783, KCC2 retest ouab 0.0188* and HEK293 Tl flux2 0.0105.
Screening COc1ccc(N(CC(=O)Nc2ccc(C)c(C)c2)S(=O)(=O)c2c(C)n[nH]c2C)cc1 returned KCNK9 block inactive, KCNK3 inh inactive, KCNQ1 pot inactive, hERG rescue -5.5, KCNQ1 inh inactive, KCC2 secondary 0.00671, KCC2 bumet counter inconclusive, KCC2 sec2 0.0256*, HEK counter1 0.00699, KCC2 retest ouab inconclusive and HEK293 Tl flux2 0.0109.
COc1cccc(N2CCN(S(=O)(=O)c3ccc4nc(-c5ccccc5)[nH]c4c3)CC2)c1 was read as KCNK9 block inactive, KCNK3 inh inactive, KCC2 mod 9.13*, KCNQ1 pot inactive, hERG rescue -9.6, KCNQ1 inh inactive, KCC2 secondary 0.00867, KCC2 bumet counter 0.00507, KCC2 sec2 0.0307, HEK counter1 0.00778, KCC2 retest ouab 0.019 and HEK293 Tl flux2 0.0101.
`COc1cc2c(cc1OC)CN(C(=S)NC(=O)c1ccccc1)CC2` gave KCNK9 block inactive, KCNK3 inh inactive, KCC2 mod 22.7*, KCNQ1 pot inactive, hERG rescue 1.5, KCNQ1 inh inactive, KCC2 secondary 0.026*, KCC2 bumet counter 0.0497*, KCC2 sec2 inconclusive, HEK counter1 0.0311*, KCC2 retest ouab 0.0334* and HEK293 Tl flux2 0.0317*.
For COc1ccc(C(=O)NC(=S)NNC(=O)c2cnccn2)cc1 the results were KCNK9 block inactive, KCNK3 inh inactive, KCC2 mod 0.981, KCNQ1 pot inactive, hERG rescue -4.9 and KCNQ1 inh inactive.
